Measured values: the RNAGym collection of RNA variant scans (doi:10.1126/science.aae0568)
Variants at the floor of the assay were thinned out.

B1: tRNA (parent)
chain: GUUCCGUUGGCGUAAUGGUAACGCGUCUCCCUCCUAAGGAGAAGACUGCGGGUUCGAGUCCCGUACGGAACG

Variants of: B1
Test: yeast fitness relative to wild type (ratio to wild type); higher = fitter; tRNA-Arg(CCU), competitive growth, 37 C, YPD
How it was run: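 Amplicons of the tRNA-Arg(CCU) gene were sequenced, 100-nucleotide paired-end, from the start population and from each end population of a pooled yeast competition. The competition, in six parallel replicates, lasted 24 hours in YPD at 37°C. Fitness relative to wild type was calculated from changes in genotype frequencies. Genotypes had to have ≥ 100 starting reads, and estimates < 0.5 were set to 0.5.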

Variant	yeast fitness
A21U U26G G44A	0.511
A15U U53A C62A	≤ 0.5
U13A A15G A65G	0.877
C4A U35A A37U G67U	≤ 0.5
G39C A43G A57C	≤ 0.5
A15G C27U G58C	0.717
G23A C30U C55A G63A	≤ 0.5
C31A C62A	0.6
U7A U16C G17A C29U C31A C55A	≤ 0.5
C27U C61A A69U	0.551
C5G U16A A69U	≤ 0.5
G12C C24U C46U C49G C62A	≤ 0.5
C4U C30A	0.917
U32C C49U G50C	0.638
C27G C31G G38C	0.504
U2A A20U A40C	0.552
U7C C34G A36U A37U	≤ 0.5
C4U G52A A70U	0.604
G10A G41A A42C G50C A70G	0.533
C62U C66G A70G	0.574
G38A G44C U47G	≤ 0.5

Variant	yeast fitness
A43U C55A	0.613
U28C C60A	0.632
U13G U54C G56A	0.563
C22A A43C G56A	0.853
C33G G67A	0.672
C5U A45C C49U G56A	0.616
A14C G25A A40C C46U	≤ 0.5
A42U C62A A70C	0.581
G6C C11A C66G	0.592
C5U A37C C61G	≤ 0.5
C27U A42U C62U A65C G67A	≤ 0.5
U3A A15C G17C	0.507
A40G G58A A69U	1.04
A14G A42U A45C U59A	≤ 0.5
C4G C5U C11U A14G	≤ 0.5
A43G G50A G68U	≤ 0.5
C5U G12A A45C	0.782
U13C C27U G52A U53A C66U	≤ 0.5
U2A U19C	0.867
C4U C24G C49U C60U C61A	0.58
U2C G23C C55G A69U	≤ 0.5

Variant	yeast fitness
U19A U28A U53G	≤ 0.5
C11A U59C C66U A70C	≤ 0.5
U2C C4U C33A G41C C60U A65U A69U	≤ 0.5
C22U U28A A37U G51C C66U	0.606
A20C G44A	0.778
G6A C24U A40U A45U	≤ 0.5
A36U G38A	0.617
A20C C24G	0.679
C5U G44C G68C	0.697
C29A A45C G48C C49G	≤ 0.5
C61A A70C	0.694
U53C G67A	0.808
C33U A43U C49G G50C C60G	≤ 0.5
G17C C24G G63C	≤ 0.5
U28A A36C	0.511
U3A A65G	0.899
U28C G39C	0.578
G17C A70G	0.616
U3C C5A C34U U35A C49A U54A	≤ 0.5
G10A A21G C29A	0.519
G10A A45U C61U	0.536

Variant	yeast fitness
G17A A40U G52A C60U G63C	≤ 0.5
A20U C22G C60A	≤ 0.5
G12A A15G G25C C30G G67C	≤ 0.5
G10C C22U G44C	≤ 0.5
G58A C61A C62G	0.711
G58A A65C G67A	0.643
C29U C30A A65U	≤ 0.5
G9A U53A	0.701
C29U A37C	0.894
U3C A20U G68U A69G	0.99
A36U A45U C46A C66U A69U	≤ 0.5
A45C A70C	1.05
U8C C22U A69C	0.505
U59C A70C	0.897
G63A G67C	0.707
A37G A57G U64C	≤ 0.5
C5G A15G A21G G25C C33U	≤ 0.5
U8C C22G C55G	≤ 0.5
G38A G68A	0.718
A15G A20G C49A C61U C62A G67C	≤ 0.5
U16G U19G C29G G50C C66U	≤ 0.5
